The source made the active and inactive calls. The calls are words filed in the database; no cut-off is given here.
Legend:
Assay type in all cases: cell-based
[1] = target: T1, GABA-A receptor; alpha-1/beta-2/gamma-2 (Homo sapiens, UniProt P14867+P18507+P47870); experiment: Positive allosteric modulation of GABAA alpha1beta2gamma2 receptor (unknown origin) stably expressed in CHO cells assessed as activation of GABA-induced response in presence of GABA by FLIPR assay
T1 sequence (P14867 whole entry): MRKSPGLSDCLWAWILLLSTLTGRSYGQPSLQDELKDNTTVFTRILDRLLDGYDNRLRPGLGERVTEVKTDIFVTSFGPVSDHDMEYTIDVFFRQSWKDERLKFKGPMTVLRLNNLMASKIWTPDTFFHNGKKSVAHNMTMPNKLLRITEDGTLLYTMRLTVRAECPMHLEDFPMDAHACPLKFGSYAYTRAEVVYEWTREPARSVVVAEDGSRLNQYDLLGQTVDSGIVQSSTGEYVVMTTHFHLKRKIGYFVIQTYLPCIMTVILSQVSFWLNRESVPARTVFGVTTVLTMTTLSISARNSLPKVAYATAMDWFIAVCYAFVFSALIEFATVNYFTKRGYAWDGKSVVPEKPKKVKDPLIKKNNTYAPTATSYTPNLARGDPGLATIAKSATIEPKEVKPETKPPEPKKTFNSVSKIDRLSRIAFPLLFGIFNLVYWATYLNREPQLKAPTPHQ
T1 sequence (P47870 whole entry): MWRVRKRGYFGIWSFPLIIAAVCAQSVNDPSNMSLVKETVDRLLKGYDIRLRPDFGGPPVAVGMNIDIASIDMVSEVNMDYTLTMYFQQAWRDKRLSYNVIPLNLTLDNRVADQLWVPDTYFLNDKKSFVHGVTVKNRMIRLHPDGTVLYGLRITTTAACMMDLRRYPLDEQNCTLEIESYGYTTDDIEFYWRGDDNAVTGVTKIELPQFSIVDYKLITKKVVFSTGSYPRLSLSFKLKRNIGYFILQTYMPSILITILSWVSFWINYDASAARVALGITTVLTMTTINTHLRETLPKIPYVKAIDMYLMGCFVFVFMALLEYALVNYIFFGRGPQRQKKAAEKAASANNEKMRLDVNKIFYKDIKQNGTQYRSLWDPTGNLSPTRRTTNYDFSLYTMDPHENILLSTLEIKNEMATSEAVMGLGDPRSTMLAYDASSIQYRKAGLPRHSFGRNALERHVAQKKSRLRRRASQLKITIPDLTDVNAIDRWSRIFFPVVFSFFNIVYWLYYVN
T1 sequence (P18507 whole entry): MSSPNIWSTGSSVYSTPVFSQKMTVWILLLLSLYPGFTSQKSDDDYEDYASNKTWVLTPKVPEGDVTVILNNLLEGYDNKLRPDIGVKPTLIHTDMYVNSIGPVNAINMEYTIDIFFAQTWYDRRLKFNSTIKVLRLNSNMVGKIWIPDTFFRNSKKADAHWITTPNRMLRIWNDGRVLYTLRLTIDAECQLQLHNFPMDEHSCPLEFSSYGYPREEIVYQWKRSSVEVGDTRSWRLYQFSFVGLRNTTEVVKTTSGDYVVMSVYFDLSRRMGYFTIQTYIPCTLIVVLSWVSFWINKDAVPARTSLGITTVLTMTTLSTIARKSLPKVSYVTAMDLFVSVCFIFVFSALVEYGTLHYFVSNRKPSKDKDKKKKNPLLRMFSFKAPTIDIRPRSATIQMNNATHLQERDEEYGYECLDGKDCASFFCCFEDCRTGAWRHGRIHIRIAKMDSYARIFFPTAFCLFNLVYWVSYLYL

[2] = target: T2, GABA-A receptor; alpha-1/beta-2/gamma-2 (Homo sapiens) (UniProt P14867+P47870+P18507); experiment: Additive positive allosteric modulation of GABAA alpha1beta2gamma2 receptor (unknown origin) stably expressed in CHO cells assessed as activation of GABA-induced response at 0.5 to 8 uM in presence of diazepam by FLIPR assay; details: filed as positive allosteric modulator, dose 0.5-8 µM
How it was run: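 α1β2γ2-CHO cells were run in the FLIPR membrane-potential assay. Activation was the fluorescence change at 270–330 s, normalized to 200 μM GABA. Controls were 2 μM GABA, 200 μM GABA and 0.2% DMSO.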

[3] = target: T2, GABA-A receptor; alpha-1/beta-2/gamma-2 (Homo sapiens); experiment: Additive positive allosteric modulation of GABAA alpha1beta2gamma2 receptor (unknown origin) stably expressed in CHO cells assessed as activation of GABA-induced response at 0.5 to 4 uM in presence of allopregnanolone by FLIPR assay; details: filed as positive allosteric modulator, dose 0.5-4 µM, DDE = dose-dependent effect
How it was run: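 The FLIPR membrane-potential assay used α1β2γ2-CHO cells. Compound was tested at 0.5, 1.0, 2.0 and 4.0 μM together with a fixed 0.25 μM allopregnanolone, and 2 μM GABA was added at 295 s. The fluorescence change at 270–330 s was normalized to 200 μM GABA. Plates included 2 μM GABA, 200 μM GABA and 0.2% DMSO controls.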

[4] = target: T2, GABA-A receptor; alpha-1/beta-2/gamma-2 (Homo sapiens); experiment: Positive allosteric modulation of GABAA alpha1beta2gamma2 receptor (unknown origin) stably expressed in CHO cells assessed as activation of GABA-induced response at 5 uM in presence of flumazenil by FLIPR assay; details: filed as positive allosteric modulator
How it was run: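 For the benzodiazepine-site test, α1β2γ2-CHO cells in the FLIPR membrane-potential assay received compound at 5 μM plus flumazenil at 0.001–10 μM, with 2 μM GABA added at 295 s. Activation was the fluorescence change at 270–330 s, normalized to 200 μM GABA. Controls were 2 μM GABA, 200 μM GABA and 0.2% DMSO.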

[5] = target: T2, GABA-A receptor; alpha-1/beta-2/gamma-2 (Homo sapiens); experiment: Positive allosteric modulation of GABAA alpha1beta2gamma2 receptor (unknown origin) stably expressed in CHO cells assessed as activation of GABA-induced response at 10 uM in presence of pregnenolone sulfate by FLIPR assay; details: filed as positive allosteric modulator
How it was run: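 Compound was held at 10 μM with pregnenolone sulfate at 0.001–10 μM in the FLIPR membrane-potential assay on α1β2γ2-CHO cells, and 2 μM GABA was added at 295 s. The fluorescence change at 270–330 s was normalized to 200 μM GABA. Controls were 2 μM GABA, 200 μM GABA and 0.2% DMSO.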

[6] = target: T2, GABA-A receptor; alpha-1/beta-2/gamma-2 (Homo sapiens); experiment: Additive positive allosteric modulation of GABAA alpha1beta2gamma2 receptor (unknown origin) stably expressed in CHO cells assessed as activation of GABA-induced response at 0.5 to 8 uM in presence of etazolate by FLIPR assay; details: filed as positive allosteric modulator, dose 0.5-8 µM
How it was run: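 In the FLIPR membrane-potential assay on α1β2γ2-CHO cells, compound at 0.5–8.0 μM was tested with etazolate at a fixed concentration (0.78 μM per the methods). 2 μM GABA was added at 295 s. The fluorescence change at 270–330 s was normalized to 200 μM GABA. Controls were 2 μM GABA, 200 μM GABA and 0.2% DMSO.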

Structure (SMILES)	EC50 [1] [µM]	further results
C=CCc1ccc(O)c(-c2cc(CC=C)ccc2O)c1 [MAGNOLOL]	4.8	–
C=C/C(C)=C/C[C@]1(C)[C@H](C)C[C@H](OC)[C@]23C(=C[C@@H](OC(C)=O)C[C@@H]12)[C@@H](OC(C)=O)O[C@H]3OC(C)=O	1.4	Activity [2]: Active; Activity [3]: Dde; Activity [4]: Active; Activity [5]: Active; Activity [6]: Active
O=C(/C=C/C=C/c1ccc2c(c1)OCO2)N1CCCCC1 [PIPERINE]	5.8	–
CC1=C2[C@H](/C=C(\C)C(=O)O)CC[C@@H](C)[C@H]2CC1 [VALERENIC ACID]	12.6	–
C=C/C(C)=C/C[C@]1(C)[C@H](C)C[C@H](O)[C@]23C(=C[C@@H](OC(C)=O)C[C@@H]12)[C@@H](OC(C)=O)O[C@H]3OC(C)=O	0.5	–
C=C/C(C)=C/C[C@]1(C)[C@H](C)C[C@H](OC(C)=O)[C@]23C(=C[C@@H](OC(C)=O)C[C@@H]12)[C@@H](OC(C)=O)O[C@H]3OC(C)=O	4.6	–

Source: ChEMBL document CHEMBL5143681, “Clerodane Diterpenes from Casearia corymbosa as Allosteric GABAA Receptor Modulators” (J Nat Prod, 2022)
